{"source": "paper PMC3665732", "about": "(Chemical biology & drug design, 2013)", "key": {"Albino Swiss mice [1]": {"system": "Albino Swiss mice", "test": "Forced swim test", "type": "in vivo", "settings": "30 min before the test; for antidepressant effect in the forced swim test (in words): mice, ip", "in_short": "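Male Albino Swiss mice (24-28 g), kept at 20 ± 1°C with free food and water and used once. Test compound was injected 30 min before the session. Each mouse swam 6 min in a glass cylinder (25 cm high, 10 cm diameter) holding 6 cm of water at 23-25°C. An observer timed immobility (floating, small head-keeping movements) over the last 4 min, after 2 min habituation. Mean ± SEM; Dunnett's test vs vehicle.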"}, "Albino Swiss mice [2]": {"system": "Albino Swiss mice", "test": "Locomotor activity test", "type": "in vivo", "settings": "8 20 mg/kg, 10 5 mg/kg, 12 10 mg/kg; ip 30 min before the test; first 6 minutes; vehicle 554 ± 46"}}, "data": [{"smiles": "CCCCCCCCN1CCN(c2ccc3cc([N+](=O)[O-])ccc3n2)CC1", "note": "[Compound 8, 2-(4-Octyl-piperazin-1-yl)-6-nitroquinoline]", "values": [{"measurement": "reduction in mice immobility time", "setting": "Albino Swiss mice [1]; 20 mg/kg ip", "value": 15, "unit": "%"}, {"measurement": "antidepressant effect in the forced swim test (in words)", "setting": "Albino Swiss mice [1]", "value": "moderate antidepressant activity"}, {"measurement": "Locomotor activity 6 minutes (number of light beam crossings ± S.E.M.)", "setting": "Albino Swiss mice [2]", "value": "453 ± 41"}]}, {"smiles": "CCCCCCCCCN1CCN(c2ccc3cc([N+](=O)[O-])ccc3n2)CC1", "note": "[Compound 9, 2-(4-Nonyl-piperazin-1-yl)-6-nitroquinoline]", "values": [{"measurement": "antidepressant effect in the forced swim test (in words)", "setting": "Albino Swiss mice [1]", "value": "ineffective"}]}, {"smiles": "CCCCCCCCCCN1CCN(c2ccc3cc([N+](=O)[O-])ccc3n2)CC1", "note": "[Compound 10, 2-(4-Decylo-piperazin-1-yl)-6-nitroquinoline]", "values": [{"measurement": "reduction in mice immobility time", "setting": "Albino Swiss mice [1]; 5 mg/kg ip", "value": 12, "unit": "%"}, {"measurement": "antidepressant effect in the forced swim test (in words)", "setting": "Albino Swiss mice [1]", "value": "moderate antidepressant activity"}, {"measurement": "Locomotor activity 6 minutes (number of light beam crossings ± S.E.M.)", "setting": "Albino Swiss mice [2]", "value": "239 ± 41"}]}, {"smiles": "CCCCCCCCCCCN1CCN(c2ccc3cc([N+](=O)[O-])ccc3n2)CC1", "note": "[Compound 11, 2-(4-Undecyl-piperazin-1-yl)-6-nitroquinoline]", "values": [{"measurement": "antidepressant effect in the forced swim test (in words)", "setting": "Albino Swiss mice [1]", "value": "ineffective"}]}, {"smiles": "CCCCCCCCCCCCN1CCN(c2ccc3cc([N+](=O)[O-])ccc3n2)CC1", "note": "[Compound 12, 2-(4-Dodecyl-piperazin-1-yl)-6-nitroquinoline]", "values": [{"measurement": "reduction in mice immobility time", "setting": "Albino Swiss mice [1]; 5 mg/kg ip", "value": 10, "unit": "%"}, {"measurement": "reduction in mice immobility time", "setting": "Albino Swiss mice [1]; 10 mg/kg ip", "value": 8, "unit": "%"}, {"measurement": "antidepressant effect in the forced swim test (in words)", "setting": "Albino Swiss mice [1]", "value": "moderate antidepressant activity"}, {"measurement": "Locomotor activity 6 minutes (number of light beam crossings ± S.E.M.)", "setting": "Albino Swiss mice [2]", "value": "628 ± 55"}]}]}
